# pEC50, pIC50: −log10 of the molar value. The source made the active and inactive calls. No cut-off for these calls is given here.
# Legend:
# PBMC [1] = experiment: Inhibition of LPS-induced TNFalpha production in human PBMC after 24 hrs by ELISA; type: functional, cell-based
# PBMC [2] = experiment: Inhibition of IFN-gamma production in human PBMC after 5 days by ELISA-based mixed lymphocyte reaction assay; type: functional, cell-based; settings: 120 h
# Vitamin D3 receptor [3] = target: T1, Vitamin D3 receptor (Homo sapiens, UniProt P11473); experiment: Activation of VDR in human THP1 cells assessed as increase in cathelicidin antimicrobial peptide mRNA expression by RT-PCR; type: cell-based, THP-1
# T1 sequence (P11473 whole entry): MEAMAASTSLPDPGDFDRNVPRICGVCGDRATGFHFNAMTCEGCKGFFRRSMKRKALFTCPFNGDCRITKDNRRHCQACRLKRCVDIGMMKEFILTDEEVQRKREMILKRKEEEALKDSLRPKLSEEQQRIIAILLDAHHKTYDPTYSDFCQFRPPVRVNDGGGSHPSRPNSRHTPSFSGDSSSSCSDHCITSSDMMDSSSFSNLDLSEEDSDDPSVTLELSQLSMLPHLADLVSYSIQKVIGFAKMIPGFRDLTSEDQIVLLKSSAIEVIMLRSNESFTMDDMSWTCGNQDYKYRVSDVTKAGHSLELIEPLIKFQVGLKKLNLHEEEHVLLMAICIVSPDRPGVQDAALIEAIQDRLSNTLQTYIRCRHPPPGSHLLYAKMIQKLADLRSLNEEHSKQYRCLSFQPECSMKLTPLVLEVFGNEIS
# Mus musculus = experiment: Induction of hypercalceimia in orally dosed C57BL/6 mouse administered daily for 4 days by colorimetric assay; type: functional
# In short: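 Eight-week-old female C57BL/6 mice, 3 per group, were given one oral dose daily for 4 days in miglyol, at 0.01 to 300 µg/kg. Serum was taken by tail bleed on day 5 and calcium measured colorimetrically.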
# [4] = target: T2, Vitamin D3 receptor (Homo sapiens) (UniProt P11473); experiment: Activation of VDR in human PBMC cells assessed as increase in cathelicidin antimicrobial peptide mRNA expression at 100 pM by RT-PCR; type: cell-based
# T2 sequence (whole entry): T1 sequence (P11473 whole entry)
# In short: (§1)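 PBMCs were isolated from buffy coats on a Ficoll gradient. Agonists were freshly diluted in ethanol, with ethanol in the test conditions at no more than 0.00025%. RNA was DNase-treated to exclude genomic DNA. Transcripts were quantified by RT-PCR and normalized to the GAPDH signal.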
# PBMC [5] = experiment: Inhibition of LPS-induced IL12/23p40 production in human PBMC after 24 hrs by ELISA; type: functional, cell-based
# PBMC [6] = experiment: Inhibition of LPS-induced IL6 production in human PBMC after 24 hrs by ELISA; type: functional, cell-based
# [7] = target: T2, Vitamin D3 receptor (Homo sapiens); experiment: Activation of VDR in human PBMC cells assessed as increase in cathelicidin antimicrobial peptide mRNA expression at 10 pM by RT-PCR; type: cell-based; in short: as §1
# [8] = target: T2, Vitamin D3 receptor (Homo sapiens); experiment: Activation of VDR in human PBMC cells assessed as increase in 25-hydroxyvitamin D-24-hydroxylase mRNA expression at 100 pM by RT-PCR; type: cell-based; in short: as §1
# [9] = target: T2, Vitamin D3 receptor (Homo sapiens); experiment: Activation of VDR in human PBMC cells assessed as increase in 25-hydroxyvitamin D-24-hydroxylase mRNA expression at 10 pM by RT-PCR; type: cell-based; in short: as §1
# Vitamin D3 receptor [10] = target: T1, Vitamin D3 receptor; experiment: Activation of VDR in human THP1 cells assessed as increase in 25-hydroxyvitamin D-24-hydroxylase mRNA expression by RT-PCR; type: cell-based, THP-1
compound,measurement,setting,value
C[C@]12CCC/C(=C\C=C3C[C@@H](O)C[C@H](O)C3)[C@@H]1CC=C2C1(CC#CC(O)(C(F)(F)F)C(F)(F)F)CC1,pIC50,PBMC [1],< 7.00
same,pIC50,PBMC [2],10.85
C=C1/C(=C\C=C2/CCC[C@]3(C)C(C4(CC#CC(C)(C)O)CC4)=CC[C@@H]23)C[C@@H](O)C[C@@H]1F,pIC50,PBMC [1],< 7.00
same,pIC50,PBMC [2],10.80
C=C1/C(=C\C=C2/CCC[C@]3(C)C(C4(CC#CC(C)(C)O)CC4)=CC[C@@H]23)C[C@@H](O)C[C@@H]1O,pIC50,PBMC [1],12.00
same,pIC50,PBMC [2],10.47
CC(C)(O)C#CCC1(C2=CC[C@H]3/C(=C/C=C4C[C@@H](O)C[C@H](O)C4)CCC[C@]23C)CC1,pIC50,PBMC [1],12.00
same,pIC50,PBMC [2],10.60
C=C1/C(=C\C=C2/CCC[C@]3(C)C(C4(C/C=C/C(O)(C(F)(F)F)C(F)(F)F)CC4)=CC[C@@H]23)C[C@@H](O)C[C@@H]1O,pIC50,PBMC [1],< 7.00
same,pIC50,PBMC [2],10.40
C=C1/C(=C\C=C2/CCC[C@]3(C)C(C4(CCC(=O)C(C)(C)O)CC4)=CC[C@@H]23)C[C@@H](O)C[C@@H]1O,pEC50,Vitamin D3 receptor [3],9.16
same,MTD,Mus musculus,3 µg/kg
same,Activity,[4],Active
same,pIC50,PBMC [5],> 12.00
same,pIC50,PBMC [6],8.46
same,pIC50,PBMC [2],10.60
same,Activity,[7],Active
same,Activity,[8],Active
same,Activity,[9],Active
same,pEC50,Vitamin D3 receptor [10],9.16
C=C1/C(=C\C=C2/CCC[C@]3(C)[C@@H]([C@H](C)CCCC(C)(C)O)CC[C@@H]23)C[C@@H](O)C[C@@H]1O [CALCITRIOL],MTD,Mus musculus,0.3 µg/kg
C=C1/C(=C\C=C2/CCC[C@]3(C)C(C4(CCCC(C)(C)O)CC4)=CC[C@@H]23)C[C@@H](O)C[C@@H]1O,pEC50,Vitamin D3 receptor [3],9.17
same,MTD,Mus musculus,1 µg/kg
same,Activity,[4],Active
same,pIC50,PBMC [5],> 12.00
same,pIC50,PBMC [6],8.49
same,Activity,[7],Active
same,Activity,[8],Active
same,Activity,[9],Active
same,pEC50,Vitamin D3 receptor [10],9.17
C=C1/C(=C\C=C2/CCC[C@]3(C)C(C4(CC#CC(O)(C(F)(F)F)C(F)(F)F)CC4)=CC[C@@H]23)C[C@@H](O)C[C@@H]1O,pIC50,PBMC [1],9.00
same,pIC50,PBMC [2],10.35
C=C1/C(=C\C=C2/CCC[C@]3(C)C(C4(C/C=C/C(O)(C(F)(F)F)C(F)(F)F)CC4)=CC[C@@H]23)C[C@@H](O)C[C@@H]1F,pIC50,PBMC [1],< 7.00
same,pIC50,PBMC [2],10.19
C[C@]12CCC/C(=C\C=C3C[C@@H](O)C[C@H](O)C3)[C@@H]1CC=C2C1(C/C=C/C(O)(C(F)(F)F)C(F)(F)F)CC1,pIC50,PBMC [1],< 7.00
same,pIC50,PBMC [2],10.92

# From ChEMBL document CHEMBL1153416, “Synthesis and anti-inflammatory properties of 1alpha,25-dihydroxy-16-ene-20-cyclopropyl-24-oxo-vitamin D3, a hypocalcemic, stable metabolite of 1alpha,25-dihydroxy-16-ene-20-cyclopropyl-vitamin D3” (J Med Chem, 2009)
